The record followed here is ChEMBL document CHEMBL1148429, “Penicillin-derived inhibitors that simultaneously target both metallo- and serine-beta-lactamases” (Bioorg Med Chem Lett, 2004).

A short description of test [1]: Synergistic activity of compound was determined against VIM-7 beta lactamase produced by Pseudomonas aeruginosa.
Test [2] is described as follows: Synergistic activity of compound was determined against SPM-1 beta lactamase produced by Pseudomonas aeruginosa.
Test [3] has as its system Staphylococcus aureus. Briefly: Antibacterial activity was determined against the Staphylococcus aureus ATCC 29213. The test is classed as functional.
The target in test [4] is Beta-lactamase TEM (Escherichia coli) (UniProt P62593). Briefly: Beta-Lactamase inhibitory activity against represent active class A (TEM-1) serine enzyme from Escherichia coli ATCC 35218.
Beta-lactamase TEM (Escherichia coli), sequence (P62593 whole entry): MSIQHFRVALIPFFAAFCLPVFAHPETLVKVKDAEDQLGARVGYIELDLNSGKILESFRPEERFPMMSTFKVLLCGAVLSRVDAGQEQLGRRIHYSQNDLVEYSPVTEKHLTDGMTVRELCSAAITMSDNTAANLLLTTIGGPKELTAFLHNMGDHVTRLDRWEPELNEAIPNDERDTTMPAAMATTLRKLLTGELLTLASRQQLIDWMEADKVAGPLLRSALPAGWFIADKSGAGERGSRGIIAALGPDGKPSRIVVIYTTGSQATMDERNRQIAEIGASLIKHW
Test [5] in a line: Synergistic activity of compound was determined against […]. Type of test: functional, plasmodium aeruginosa. The settings on record: Pseudomonas aeruginosa. Summed up: (§1)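 Synergy with piperacillin against metallo-β-lactamase-producing strains (IMP-1; SPM-1, VIM-1 or VIM-7 carriers). The initial screen used […] at a 1:1 antibiotic:inhibitor ratio. Inhibitor was tested with tazobactam or DVR-II-183 added as a serine β-lactamase inhibitor, or without one.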

Test [6] can be described thus: Synergic activity of compound was determined against IMP-1 beta lactamase produced by Escherichia coli. The test is classed as functional. Summed up:
as §1

Test [7] has as its system Staphylococcus aureus. Briefly: Antibacterial activity was determined against the Staphylococcus aureus ATCC 29213 in presence of Piperacillin. The test is classed as functional. Summed up:
(§2)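 MIC of piperacillin against β-lactamase-producing strains, with the piperacillin concentration varied and the inhibitor held constant at […].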

In test [8] the test system is Pseudomonas aeruginosa. Briefly: Synergistic activity against VIM-7 beta lactamase produced by Pseudomonas aeruginosa in presence of Piperacillin and compound 48; R = Resistant.
Test [9] concerns Escherichia coli. The test is described as follows: Synergic activity against IMP-1 beta lactamase producing Escherichia coli in presence of Piperacillin and compound 48; S = susceptible. The test is classed as functional. Summed up: as §1
The nature of test [10]: Synergistic activity against VIM-7 beta lactamase produced by Escherichia coli in presence of Piperacillin. Type of test: functional, plasmodium aeruginosa. The settings on record: Pseudomonas aeruginosa.
Test [11] concerns Pseudomonas aeruginosa. Briefly: Synergistic activity against SPM-1 beta lactamase produced by Pseudomonas aeruginosa in presence of Piperacillin and Tazobactam; S = susceptible.
Test [12] has as its system Pseudomonas aeruginosa. The test is described as follows: Synergistic activity against VIM-1 beta lactamase produced by Pseudomonas aeruginosa in presence of Piperacillin; R = Resistant.
Test [13] in a line: Synergistic activity against SPM-1 beta lactamase produced by Pseudomonas aeruginosa in presence of Piperacillin and Tazobactam.
Test [14] is described as follows: Synergic activity against IMP-1 beta lactamase produced by Escherichia coli in presence of Piperacillin and Tazobactam. The test is classed as functional. Summed up: as §1
A short description of test [15]: Synergistic activity against SPM-1 beta lactamase produced by Pseudomonas aeruginosa in presence of Piperacillin and DVRII183.
In test [16] the test system is Escherichia coli. Briefly: Synergic activity against IMP-1 beta lactamase produced by Escherichia coli in presence of Piperacillin and Tazobactam; S = susceptible. The test is classed as functional. Summed up:
as §1

Test [17] is described as follows: Synergistic activity against VIM-7 beta lactamase produced by Escherichia coli in presence of Piperacillin and DVRII183. Type of test: functional, plasmodium aeruginosa. Particulars: Pseudomonas aeruginosa. Summed up:
as §1

Test [18] concerns Pseudomonas aeruginosa. The test is described as follows: Synergistic activity against SPM-1 beta lactamase produced by Pseudomonas aeruginosa in presence of Piperacillin and compound 48; S = susceptible.
Test [19] is described as follows: Synergistic activity against SPM-1 beta lactamase produced by Pseudomonas aeruginosa in presence of Piperacillin.
A short description of test [20]: Synergic activity against IMP-1 beta lactamase produced by Escherichia coli in presence of Piperacillin. The test is classed as functional. A digest of the protocol:
as §1

The nature of test [21]: Synergistic activity against VIM-1 beta lactamase produced by Pseudomonas aeruginosa in presence of Piperacillin and DVRII183.
For test [22], the system named is Pseudomonas aeruginosa. Briefly: Synergistic activity against VIM-7 beta lactamase produced by Pseudomonas aeruginosa in presence of Piperacillin; R = Resistant.
Test [23] relates to Pseudomonas aeruginosa. Briefly: Synergistic activity against SPM-1 beta lactamase produced by Pseudomonas aeruginosa in presence of Piperacillin; S = susceptible.
In test [24] the test system is Escherichia coli. Briefly: Synergic activity against IMP-1 beta lactamase produced by Escherichia coli in presence of Piperacillin; S = susceptible. Type of test: functional. Summed up:
as §1

The target of test [25] is Beta-lactamase TEM (Escherichia coli) (UniProt P62593). Briefly: Beta-Lactamase inhibitory activity against representative class A (TEM-1) serine enzyme from Escherichia coli ATCC 35218 in presence of Piperacillin. Summed up:
as §2

Test [26] relates to Pseudomonas aeruginosa. Briefly: Synergistic activity against VIM-1 beta lactamase produced by Pseudomonas aeruginosa in presence of Piperacillin and Tazobactam; R = Resistant.
Test [27] addresses Beta-lactamase (Escherichia coli K-12) (UniProt P00811).
The subject of test [28] is Pseudomonas aeruginosa. Briefly: Synergistic activity against VIM-7 beta lactamase produced by Pseudomonas aeruginosa in presence of Piperacillin and Tazobactam; R = Resistant.
Test [29] is described as follows: Synergistic activity against VIM-1 beta lactamase produced by Escherichia coli in presence of Piperacillin and Tazobactam. The test is classed as functional, plasmodium aeruginosa. The settings on record: Pseudomonas aeruginosa. Summed up:
as §1

Test [30] in a line: Synergistic activity against VIM-1 beta lactamase produced by Pseudomonas aeruginosa in presence of Piperacillin.
For test [31], the target named is Beta-lactamase L1 (Stenotrophomonas maltophilia, UniProt P52700). Briefly: Beta-Lactamase Inhibition of metallo-beta-lactamase representative class B (L1) enzyme. Summed up: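 For the metallo enzyme, inhibitor and enzyme were preincubated for 4 min. Concentrated nitrocefin was then added to give the final assay volume, and IC50 was determined.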
Beta-lactamase L1, sequence (P52700 whole entry): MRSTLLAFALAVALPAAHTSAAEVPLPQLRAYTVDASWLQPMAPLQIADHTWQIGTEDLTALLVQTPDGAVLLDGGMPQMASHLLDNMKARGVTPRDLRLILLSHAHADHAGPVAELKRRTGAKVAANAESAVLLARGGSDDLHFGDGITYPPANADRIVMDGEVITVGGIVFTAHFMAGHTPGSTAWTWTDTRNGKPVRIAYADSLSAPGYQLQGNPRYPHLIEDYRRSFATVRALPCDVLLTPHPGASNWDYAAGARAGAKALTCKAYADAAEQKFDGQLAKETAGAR
Test [32] is described as follows: Synergic activity against IMP-1 beta lactamase produced by Escherichia coli in presence of Piperacillin and DVRII183. The test is classed as functional. A digest of the protocol: as §1
For test [33], the system named is Pseudomonas aeruginosa. Briefly: Synergistic activity against VIM-1 beta lactamase produced by Pseudomonas aeruginosa in presence of Piperacillin and compound 48; S = susceptible.
A short description of test [34]: Synergistic activity against VIM-7 beta lactamase produced by Escherichia coli in presence of Piperacillin and Tazobactam. Type of test: functional, plasmodium aeruginosa. The settings on record: Pseudomonas aeruginosa. A digest of the protocol: as §1
In test [35] the target is T1, Metallo-beta-lactamase type 2 (Bacillus cereus, UniProt P14488).
T1 sequence (P14488 whole entry): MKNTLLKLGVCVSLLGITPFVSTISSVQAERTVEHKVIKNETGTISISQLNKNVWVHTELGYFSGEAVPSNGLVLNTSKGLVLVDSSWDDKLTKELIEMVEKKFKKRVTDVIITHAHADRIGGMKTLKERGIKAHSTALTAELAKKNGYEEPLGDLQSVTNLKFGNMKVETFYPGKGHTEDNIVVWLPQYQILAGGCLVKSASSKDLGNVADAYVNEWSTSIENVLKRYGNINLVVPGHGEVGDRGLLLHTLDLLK
The test is described as follows: Inhibition of class B (BCII) metallo-beta-lactamase representative enzyme. Summed up:
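BCII metallo-β-lactamase assay: inhibitor and enzyme incubated together for 4 min in 970 µL, then concentrated nitrocefin added to 1 mL final volume. IC50 determined from nitrocefin hydrolysis.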

In brackets after ≈: the same amount, converted by molar mass. Where only a bound is given, the exact number is not on record here.

Beta-lactamase (Escherichia coli K-12), sequence (P00811 whole entry): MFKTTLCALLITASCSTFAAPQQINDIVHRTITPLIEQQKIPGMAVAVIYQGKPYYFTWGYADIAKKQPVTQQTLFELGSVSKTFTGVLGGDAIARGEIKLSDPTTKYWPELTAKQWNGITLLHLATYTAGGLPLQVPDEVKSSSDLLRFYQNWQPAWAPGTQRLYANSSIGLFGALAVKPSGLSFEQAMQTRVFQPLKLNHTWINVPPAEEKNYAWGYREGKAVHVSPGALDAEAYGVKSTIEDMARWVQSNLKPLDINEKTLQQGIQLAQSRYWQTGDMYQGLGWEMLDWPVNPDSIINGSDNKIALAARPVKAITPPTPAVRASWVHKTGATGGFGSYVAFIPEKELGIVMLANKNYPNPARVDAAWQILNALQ

In the case of `CCN1CCN(C(=O)N[C@@H](C(=O)N[C@@H]2C(=O)N3[C@@H]2SC(C)(C)[C@@H]3C(=O)O)c2ccccc2)C(=O)C1=O` [PIPERACILLIN], the MIC is over 128 µg/mL in test [1]; over 128 µg/mL in test [2]; 8 µg/mL (≈ 15.5 µM) in [3]; over 128 µg/mL in [4]; over 128 µg/mL in test [5]; over 128 µg/mL in [6].

In general, IC50 refers to the concentration needed to halve the response being measured. Low values mean higher potency, high ones lower potency. For the compound `CC1(C)[C@H](C(=O)O)N2C(=O)[C@@H](CS)[C@H]2S1(=O)=O`, the MIC in test [7] was 2 µg/mL; in [10], over 128 µg/mL; in test [13], 64 µg/mL; in test [14], 8 µg/mL; in test [15], 64 µg/mL; in test [17], over 128 µg/mL. In addition, the MIC in test [19] is 64 µg/mL; in [20], 8 µg/mL; in [21], 128 µg/mL; in [25], 8 µg/mL; in [27], 0.25 µg/mL (≈ 0.895 µM); in [29] it was over 128 µg/mL. The MIC was over 128 µg/mL in test [30], 8 µg/mL in test [32] and over 128 µg/mL in [34]. Moreover, the Activity result in [8] was “Resistant”; in [9], “Susceptible”; in [11], “Susceptible”; in test [12], “Resistant”; in test [16], “Susceptible”; in test [18], “Susceptible”. Also, the Activity entry is reported as “Resistant” in [22]; “Susceptible” in test [23]; “Susceptible” in [24]; “Resistant” in test [26]; “Resistant” in [28]; “Susceptible” in test [33]. Also, the IC50 in test [31] was found to be 100 nM; in [35] it was 1400 nM.
